Measured values as given in ChEMBL document CHEMBL4261527, “Benzylsulfanyl benzo-heterocycle amides and hydrazones as new agents against drug-susceptible and resistant Mycobacterium tuberculosis” (Medchemcomm, 2017).
Values after ≈ are worked out from the molar mass of the structure shown.

Key:
[1] = Stability in human liver microsomes assessed as parent compound remaining after 60 mins by LC-MS/MS analysis; format: ADME, microsome; conditions: read-out: Stability
How it was run: (§1)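 Compound incubated with human liver microsomes; percent remaining measured at 15, 30 and 60 min, relative to the amount at 0 min taken as 100%.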

[2] = Cytotoxicity against African green monkey Vero cells assessed as cell viability at 2.5 ug/ml after 72 hrs by CCK8 assay (reference value: 100%); format: cell-based; conditions: chlorocebus sabaeus, read-out: Activity
How it was run: (§2)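 Vero cells exposed to 0.01–20 μg/mL compound; vehicle control 0.625% DMSO set as 100%. Result given as percent cell viability.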

[3] = Cytotoxicity against African green monkey Vero cells assessed as cell viability at 10 ug/ml after 72 hrs by CCK8 assay (reference value: 100%); format: cell-based; conditions: chlorocebus sabaeus, read-out: Activity; how it was run: as §2
[4] = Cytotoxicity against African green monkey Vero cells assessed as cell viability at 0.039 ug/ml after 72 hrs by CCK8 assay (reference value: 100%); format: cell-based; conditions: chlorocebus sabaeus, read-out: Activity; how it was run: as §2
[5] = tested on: Mycobacterium tuberculosis; assay: Antimycobacterial activity against p-aminosalicyclic acid-resistant Mycobacterium tuberculosis ATCC 35821 by resazurin dye based fluorimetric method; format: functional
[6] = Stability in human liver microsomes assessed as parent compound remaining after 15 mins by LC-MS/MS analysis; format: ADME, microsome; conditions: read-out: Stability; how it was run: as §1
[7] = Stability in human liver microsomes assessed as parent compound remaining after 30 mins by LC-MS/MS analysis; format: ADME, microsome; conditions: read-out: Stability; how it was run: as §1
[8] = Cytotoxicity against African green monkey Vero cells assessed as cell viability at 0.156 ug/ml after 72 hrs by CCK8 assay (reference value: 100%); format: cell-based; conditions: chlorocebus sabaeus, read-out: Activity; how it was run: as §2
[9] = Cytotoxicity against African green monkey Vero cells assessed as cell viability at 0.01 ug/ml after 72 hrs by CCK8 assay (reference value: 100%); format: cell-based; conditions: chlorocebus sabaeus, read-out: Activity; how it was run: as §2
[10] = tested on: Mycobacterium tuberculosis; assay: Antimycobacterial activity against Mycobacterium tuberculosis H37Rv ATCC 27294 measured after 7 days by microplate alamar blue assay; format: functional; conditions: H37Rv ATCC 27294, 168 h
How it was run: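 Mtb H37Rv (ATCC 27294) grown in Middlebrook 7H12 broth; MIC read by Microplate Alamar Blue Assay (MABA).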

[11] = Cytotoxicity against African green monkey Vero cells assessed as cell viability at 0.312 ug/ml after 72 hrs by CCK8 assay (reference value: 100%); format: cell-based; conditions: chlorocebus sabaeus, read-out: Activity; how it was run: as §2
[12] = Cytotoxicity against African green monkey Vero cells assessed as cell viability at 20 ug/ml after 72 hrs by CCK8 assay (reference value: 100%); format: cell-based; conditions: chlorocebus sabaeus, read-out: Activity; how it was run: as §2
[13] = tested on: Mycobacterium tuberculosis; assay: Antimycobacterial activity against drug-susceptible Mycobacterium tuberculosis clinical isolate; format: functional
How it was run: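 Clinical isolates coded 960 (drug-susceptible), 330 (MDR) and 431 (XDR); MIC reported in μM.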

[14] = Cytotoxicity against African green monkey Vero cells assessed as cell viability at 0.02 ug/ml after 72 hrs by CCK8 assay (reference value: 100%); format: cell-based; conditions: chlorocebus sabaeus, read-out: Activity; how it was run: as §2
[15] = Cytotoxicity against African green monkey Vero cells assessed as cell viability at 0.078 ug/ml after 72 hrs by CCK8 assay (reference value: 100%); format: cell-based; conditions: chlorocebus sabaeus, read-out: Activity; how it was run: as §2
[16] = Cytotoxicity against African green monkey Vero cells assessed as cell viability at 5 ug/ml after 72 hrs by CCK8 assay (reference value: 100%); format: cell-based; conditions: chlorocebus sabaeus, read-out: Activity; how it was run: as §2
[17] = Cytotoxicity against African green monkey Vero cells assessed as cell viability at 0.625 ug/ml after 72 hrs by CCK8 assay (reference value: 100%); format: cell-based; conditions: chlorocebus sabaeus, read-out: Activity; how it was run: as §2
[18] = Cytotoxicity against African green monkey Vero cells assessed as cell viability at 1.25 ug/ml after 72 hrs by CCK8 assay (reference value: 100%); format: cell-based; conditions: chlorocebus sabaeus, read-out: Activity; how it was run: as §2

O=C(N/N=C/c1ccc(CSc2nc3ccccc3o2)cc1)c1ccncc1
remaining at 1 h [1]: 66.6%
viability at 72 h, 2.5 ug/ml [2]: 123%
viability at 72 h, 10 ug/ml [3]: 130%
viability at 72 h, 0.039 ug/ml [4]: 127%
MIC [5]: 0.312 µg/mL (≈ 0.803 µM)
remaining at 0.25 h [6]: 90.1%
remaining at 0.5 h [7]: 76.5%
viability at 72 h, 0.156 ug/ml [8]: 122%
viability at 72 h, 0.01 ug/ml [9]: 127%
MIC [10]: 0.24 µM (≈ 0.0932 µg/mL)
viability at 72 h, 0.312 ug/ml [11]: 120%
viability at 72 h, 20 ug/ml [12]: 109%
MIC [13]: 0.2 µM (≈ 0.0777 µg/mL)
viability at 72 h, 0.02 ug/ml [14]: 127%
viability at 72 h, 0.078 ug/ml [15]: 119%
viability at 72 h, 5 ug/ml [16]: 123%
viability at 72 h, 0.625 ug/ml [17]: 118%
viability at 72 h, 1.25 ug/ml [18]: 123%

O=C(NCc1ccc(CSc2nc3ccccc3s2)cc1)c1ccncc1
MIC [10]: > 128 µM

O=C(NCc1ccc(CSc2nc3ccccc3o2)cc1)c1cccnc1
MIC [10]: 58.2 µM (≈ 21.9 µg/mL)

O=C(N/N=C/c1ccc(CSc2nc3ccccc3o2)cc1)c1cccnc1
MIC [10]: 24.8 µM (≈ 9.63 µg/mL)

O=C(NCc1ccc(CSc2nc3ccccc3[nH]2)cc1)c1cccnc1
MIC [10]: 60.3 µM (≈ 22.6 µg/mL)

O=C(N/N=C/c1ccc(CSc2nc3ccccc3[nH]2)cc1)c1ccncc1
remaining at 1 h [1]: 44.6%
viability at 72 h, 2.5 ug/ml [2]: 114%
viability at 72 h, 10 ug/ml [3]: 107%
viability at 72 h, 0.039 ug/ml [4]: 115%
MIC [5]: 0.312 µg/mL (≈ 0.805 µM)
remaining at 0.25 h [6]: 76.5%
remaining at 0.5 h [7]: 62%
viability at 72 h, 0.156 ug/ml [8]: 115%
viability at 72 h, 0.01 ug/ml [9]: 119%
MIC [10]: 0.23 µM (≈ 0.0891 µg/mL)
viability at 72 h, 0.312 ug/ml [11]: 111%
viability at 72 h, 20 ug/ml [12]: 107%
MIC [13]: 0.2 µM (≈ 0.0775 µg/mL)
viability at 72 h, 0.02 ug/ml [14]: 116%
viability at 72 h, 0.078 ug/ml [15]: 116%
viability at 72 h, 5 ug/ml [16]: 113%
viability at 72 h, 0.625 ug/ml [17]: 112%
viability at 72 h, 1.25 ug/ml [18]: 119%

O=C(NCc1ccc(CSc2nc3ccccc3o2)cc1)c1ccncc1
MIC [10]: 0.9 µM (≈ 0.338 µg/mL)
MIC [13]: 16 µM (≈ 6.01 µg/mL)

O=C(NCc1ccc(CSc2nc3ccccc3s2)cc1)c1cccnc1
MIC [10]: > 128 µM

O=C(N/N=C/c1ccc(CSc2nc3ccccc3s2)cc1)c1ccncc1
remaining at 1 h [1]: 34%
viability at 72 h, 2.5 ug/ml [2]: 101%
viability at 72 h, 10 ug/ml [3]: 96%
viability at 72 h, 0.039 ug/ml [4]: 99%
MIC [5]: 0.625 µg/mL (≈ 1.55 µM)
remaining at 0.25 h [6]: 76.3%
remaining at 0.5 h [7]: 57.2%
viability at 72 h, 0.156 ug/ml [8]: 97%
viability at 72 h, 0.01 ug/ml [9]: 97%
MIC [10]: 0.24 µM (≈ 0.0971 µg/mL)
viability at 72 h, 0.312 ug/ml [11]: 98%
viability at 72 h, 20 ug/ml [12]: 91%
MIC [13]: 0.2 µM (≈ 0.0809 µg/mL)
viability at 72 h, 0.02 ug/ml [14]: 103%
viability at 72 h, 0.078 ug/ml [15]: 99%
viability at 72 h, 5 ug/ml [16]: 103%
viability at 72 h, 0.625 ug/ml [17]: 94%
viability at 72 h, 1.25 ug/ml [18]: 103%

O=C(N/N=C/c1ccc(CSc2nc3ccccc3[nH]2)cc1)c1cccnc1
MIC [10]: 114 µM (≈ 44.3 µg/mL)

O=C(N/N=C/c1ccc(CSc2nc3ccccc3s2)cc1)c1cccnc1
MIC [10]: > 128 µM

O=C(NCc1ccc(CSc2nc3ccccc3[nH]2)cc1)c1ccncc1
MIC [10]: 120 µM (≈ 45.1 µg/mL)

COc1cc(/C=N/NC(=O)c2ccncc2)ccc1O [FTIVAZIDE]
viability at 72 h, 2.5 ug/ml [2]: 110%
viability at 72 h, 10 ug/ml [3]: 95%
MIC [5]: 0.312 µg/mL (≈ 1.15 µM)
viability at 72 h, 0.156 ug/ml [8]: 96%
viability at 72 h, 0.01 ug/ml [9]: 95%
viability at 72 h, 0.312 ug/ml [11]: 103%
viability at 72 h, 20 ug/ml [12]: 90%
MIC [13]: 0.25 µM (≈ 0.0678 µg/mL)
viability at 72 h, 0.02 ug/ml [14]: 105%
viability at 72 h, 0.078 ug/ml [15]: 114%
viability at 72 h, 5 ug/ml [16]: 100%
viability at 72 h, 0.625 ug/ml [17]: 100%
viability at 72 h, 1.25 ug/ml [18]: 105%

NNC(=O)c1ccncc1 [ISONIAZID]
MIC [10]: 0.81 µM (≈ 0.111 µg/mL)
MIC [13]: 0.5 µM (≈ 0.0686 µg/mL)

COc1c(N2C[C@@H]3CCCN[C@@H]3C2)c(F)cc2c(=O)c(C(=O)O)cn(C3CC3)c12 [MOXIFLOXACIN]
MIC [10]: 0.5 µM (≈ 0.201 µg/mL)

O=[N+]([O-])c1cn2c(n1)OC[C@@H](OCc1ccc(OC(F)(F)F)cc1)C2 [PRETOMANID]
MIC [10]: 0.44 µM (≈ 0.158 µg/mL)

CO[C@H]1/C=C/O[C@@]2(C)Oc3c(C)c(O)c4c(O)c(c(/C=N/N5CCN(C)CC5)c(O)c4c3C2=O)NC(=O)/C(C)=C\C=C\[C@H](C)[C@H](O)[C@@H](C)[C@@H](O)[C@@H](C)[C@H](OC(C)=O)[C@@H]1C [RIFAMPIN]
MIC [10]: 0.08 µM (≈ 0.0658 µg/mL)
MIC [13]: 0.07 µM (≈ 0.0576 µg/mL)

CN[C@@H]1[C@H](O[C@H]2[C@H](O[C@H]3[C@H](O)[C@@H](O)[C@H](N=C(N)N)[C@@H](O)[C@@H]3N=C(N)N)O[C@@H](C)[C@]2(O)C=O)O[C@@H](CO)[C@H](O)[C@H]1O [STREPTOMYCIN]
MIC [10]: 0.48 µM (≈ 0.279 µg/mL)
